Source: ChEMBL document CHEMBL2401620, “Molecular design, synthesis and biological evaluation of BP-O-DAPY and O-DAPY derivatives as non-nucleoside HIV-1 reverse transcriptase inhibitors” (Eur J Med Chem, 2013)

Columns and labels:
[1] = tested on: Human immunodeficiency virus 1; experiment: Antiviral activity against HIV1 3B infected in human MT4 cells assessed as inhibition of virus-induced cytopathic effect after 5 days by MTT assay; format: functional, organism-based; settings: Human immunodeficiency virus 1, 3B, MT4, 120 h
Outline: (§1)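 MT-4 cells, spun 5 min at 220 g, resuspended at 6 × 10⁵ cells/mL, infected with virus stock at 100-300 CCID50. Serial 5-fold compound dilutions were added at the start, in triplicate wells. After 5 days, viability was read by MTT reduction at 540 and 690 nm.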

[2] = tested on: Human immunodeficiency virus 2; experiment: Antiviral activity against HIV2 ROD infected in human MT4 cells assessed as inhibition of virus-induced cytopathic effect after 5 days by MTT assay; format: functional, organism-based; settings: Human immunodeficiency virus 2, ISOLATE ROD, MT4, 120 h; outline: as §1
[3] = Selectivity index, ratio of CC50 for human MT4 cells to EC50 for HIV1 3B; format: toxicity, cell-based; settings: read-out: Ratio CC50/EC50
Outline: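 SI is CC50 in mock-infected MT-4 cells divided by EC50 against HIV-1 IIIB. Both come from the same 5-day MTT assay, with serial 5-fold dilutions in triplicate wells.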

[4] = tested on: Human immunodeficiency virus 1; experiment: Antiviral activity against HIV1 RES056 expressing RT K103N/Y181C mutant infected in human MT4 cells assessed as inhibition of virus-induced cytopathic effect after 5 days by MTT assay; format: functional, organism-based; settings: Human immunodeficiency virus 1, RES056, MT4, 120 h
Outline: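 MT-4 cells, exponentially growing, spun 5 min at 220 g and resuspended at 6 × 10⁵ cells/mL, then infected with 100-300 CCID₅₀ virus stock. Serial 5-fold compound dilutions were added from 10× stocks, in triplicate alongside mock-infected wells. Viability was read by MTT at 540 and 690 nm. EC₅₀ is the concentration giving 50% protection from cytopathic effect, using median OD of three wells.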

[5] = Cytotoxicity against human MT4 cells after 5 days by MTT assay; format: cell-based
Outline: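 Mock-infected MT-4 cells at 6 × 10⁵ cells/mL received medium instead of virus, with serial 5-fold compound dilutions in triplicate. After 5 days, viability was read by MTT at 540 and 690 nm.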

[6] = target: Human immunodeficiency virus type 1 reverse transcriptase (Human immunodeficiency virus 1, UniProt Q72547); experiment: Inhibition of recombinant wild type HIV1 RT using poly(rA)/oligo(dT)16 as template after 40 mins by spectrofluorometric analysis
[7] = target: Human immunodeficiency virus type 1 reverse transcriptase (Human immunodeficiency virus 1, UniProt Q72547, K103N/Y181C); experiment: Inhibition of HIV RT K103N/Y181C mutant by cell based assay
Outline: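 Serial 5-fold compound dilutions in triplicate wells, with parallel mock-infected wells. After 5 days, viability was read by MTT reduction at 540 and 690 nm. The median OD of three wells gave EC₅₀, the concentration giving 50% protection from viral cytopathic effect.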

[8] = tested on: Human immunodeficiency virus 1; experiment: Ratio of delavirdine EC50 to compound EC50 for HIV1 3B; format: functional
[9] = tested on: Human immunodeficiency virus 1; experiment: Ratio of nevirapine EC50 to compound EC50 for HIV1 3B; format: functional

Row | SMILES | EC50 [1] [µM] | EC50 [2] [µM] | selectivity ratio [3] | EC50 [4] [µM] | CC50 at 120 h [5] [µM] | IC50 [6] [µM] | EC50 [7] [µM] | Ratio EC50 [8] | Ratio EC50 [9]
1 | COCCc1ccc(Oc2cc(C)nc(Nc3ccc(C#N)cc3)n2)cc1 | 0.79 | > 13.8 | 18 | > 13.8 | 13.8 | 11.6 |  |  | 
2 | COc1ccc(C(=O)c2ccccc2)c(Oc2cc(C)nc(Nc3ccc(C#N)cc3)n2)c1 | > 4.9 | > 4.9 | < 1 | > 4.9 | 4.9 |  |  |  | 
3 | Cc1cnc(Nc2ccc(C#N)cc2)nc1Oc1ccc(C(=O)c2ccc(O)cc2)cc1 | 3.61 | > 296 | > 82 | > 296 | > 296 | 5.21 |  |  | 
4 | Cc1cc(C)cc(C(=O)c2cc(Cl)ccc2Oc2nc(Nc3ccc(C#N)cc3)ncc2C)c1 | 1.48 | > 13.4 | 9 | > 13.4 | 13.4 | 3.06 |  |  | 
5 | Cc1ccc(C(=O)c2cc(Cl)ccc2Oc2ccnc(Nc3ccc(C#N)cc3)n2)cc1 | > 1.71 | > 1.71 | < 1 | > 1.71 | 1.71 |  |  |  | 
6 | Cc1cnc(Nc2ccc(C#N)cc2)nc1Oc1ccc(OCc2ccccc2)cc1 | > 170 | > 170 | 29 | > 170 | 170 |  |  |  | 
7 | Cc1ccc(C(=O)c2cc(Cl)ccc2Oc2nc(Nc3ccc(C#N)cc3)ncc2C)cc1 | 3.79 | > 0.83 | < 1 | > 0.83 | ≥ 0.83 |  |  |  | 
8 | COc1ccc(C(=O)c2ccccc2)c(Oc2ccnc(Nc3ccc(C#N)cc3)n2)c1 | > 0.76 | > 0.76 | < 1 | > 0.76 | 0.76 |  |  |  | 
9 | Cc1cc(Oc2ccc(C(=O)c3ccc(O)cc3)cc2)nc(Nc2ccc(C#N)cc2)n1 | ≥ 5.18 | > 32 | ≤ 6 | > 32 | 32 | 16.9 |  |  | 
10 | Cc1cc(C)cc(C(=O)c2cc(Cl)ccc2Oc2cc(C)nc(Nc3ccc(C#N)cc3)n2)c1 | > 37.1 | > 37.1 | < 1 | > 37.1 | 37.1 |  |  |  | 
11 | N#Cc1ccc(Nc2nccc(Oc3ccc(C(=O)c4ccc(O)cc4)cc3)n2)cc1 | 2.72 | > 19.4 | 7 | > 19.4 | 19.4 | 7.13 |  |  | 
12 | COCCc1ccc(Oc2ccnc(Nc3ccc(C#N)cc3)n2)cc1 | 0.26 | ≥ 46.2 | 359 | ≥ 93.2 | 93.2 | 2.69 |  |  | 
13 | Cc1ccccc1C(=O)c1cc(Cl)ccc1Oc1ccnc(Nc2ccc(C#N)cc2)n1 | 1.36 | > 28.8 | 21 | > 28.8 | 28.8 | 3.45 |  |  | 
14 | Cc1ccnc2c1NC(=O)c1cccnc1N2C1CC1 [NEVIRAPINE] |  | > 15 |  | 5.12 | > 15 |  |  |  | 
15 | O=C1Nc2ccc(Cl)cc2[C@@](C#CC2CC2)(C(F)(F)F)O1 [EFAVIRENZ] | 0.01 | > 6.34 |  |  | > 6.34 |  |  |  | 
16 | Cc1cc(C)cc(C(=O)c2cc(Cl)ccc2Oc2ccnc(Nc3ccc(C#N)cc3)n2)c1 | 0.79 | > 28.8 | 36 | > 28.8 | 28.8 | 3.22 |  |  | 
17 | Cc1cc(/C=C/C#N)cc(C)c1Nc1ccnc(Nc2ccc(C#N)cc2)n1 [RILPIVIRINE] |  |  |  |  |  |  | 0.0008 |  | 
18 | COc1ccc(C(=O)c2ccccc2)c(Oc2nc(Nc3ccc(C#N)cc3)ncc2C)c1 | ≥ 3.51 | > 7.42 | ≤ 2 | > 7.42 | 7.42 |  |  |  | 
19 | COCCc1ccc(Oc2nc(Nc3ccc(C#N)cc3)ncc2C)cc1 | 0.06 | > 347 | > 6260 | > 347 | > 347 | 1.27 |  | 1.8 | 1.8
20 | Cc1ccccc1C(=O)c1cc(Cl)ccc1Oc1nc(Nc2ccc(C#N)cc2)ncc1C | 1.09 | > 24.2 | 22 | > 24.2 | 24.2 | 5.23 |  |  | 
21 | Cc1cc(Oc2ccc(Cl)cc2C(=O)c2ccccc2C)nc(Nc2ccc(C#N)cc2)n1 | > 4.24 | > 4.24 | < 1 | > 4.24 | 4.24 |  |  |  | 
22 | Cc1cn([C@H]2C[C@H](N=[N+]=[N-])[C@@H](CO)O2)c(=O)[nH]c1=O [ZIDOVUDINE] | 0.01 | 0.01 | > 14400 | 0.01 | > 93.5 |  |  |  | 
23 | N#Cc1ccc(Nc2nccc(Oc3ccc(OCc4ccccc4)cc3)n2)cc1 | 46.1 | > 317 | > 7 | > 317 | > 317 | 31 |  |  | 
24 | Cc1ccc(C(=O)c2cc(Cl)ccc2Oc2cc(C)nc(Nc3ccc(C#N)cc3)n2)cc1 | > 26.6 | > 26.6 | < 1 | > 26.6 | 26.6 |  |  |  | 
25 | CC(C)Nc1cccnc1N1CCN(C(=O)c2cc3cc(NS(C)(=O)=O)ccc3[nH]2)CC1 [DELAVIRDINE] | 0.11 | > 36.2 |  | > 36.2 | > 36.2 |  |  |  | 
26 | Cc1cc(Oc2ccc(OCc3ccccc3)cc2)nc(Nc2ccc(C#N)cc2)n1 | 4.31 | > 27.7 | 6 | > 27.7 | 27.7 | 17.4 |  |  | 
